Results from ChEMBL document CHEMBL2021883, “Amino acid, dipeptide and pseudodipeptide conjugates of ring-substituted 8-aminoquinolines: synthesis and evaluation of anti-infective, β-haematin inhibition and cytotoxic activities” (Eur J Med Chem, 2012).
≈ marks a conversion by molar mass, not a printed value. Calls of active or inactive are those of the source. Unless noted, no cut-off for these calls is given here.

Assays:
Pseudomonas aeruginosa = assay: Antimicrobial activity against Pseudomonas aeruginosa ATCC 27853 by CLSI method; format: functional, organism-based
Method in brief: (§1)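 Antibacterial testing used CLSI/NCCLS broth dilution for aerobically growing bacteria, with 20 as the highest test concentration.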

[1] = Inhibition of beta-hematin formation; format: functional
Plasmodium falciparum [2] = assay: Antimalarial activity against chloroquine-sensitive Plasmodium falciparum D6 assessed as plasmodial LDH activity; format: functional, organism-based; settings: Plasmodium falciparum, D6; read-out: IC50
Candida albicans [3] = assay: Antifungal activity against Candida albicans at 20 ug/ml; format: functional, organism-based
Method in brief: (§2)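 Broth dilution antifungal testing followed the NCCLS reference method for yeasts, with 20 as the highest test concentration. MIC was the lowest concentration with no detectable growth. MFC was the lowest concentration killing the organism.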

Plasmodium berghei [4] = assay: Antimalarial activity against Plasmodium berghei blood-schizont in mouse malaria model assessed as elimination of parasitemia at 100 mg/kg, po for 4 days for 4 days measured after 4 days; format: functional, organism-based; parameters: dose 100 mg/kg
Leishmania donovani = assay: Antileishmanial activity against Leishmania donovani promastigote by Alamar Blue assay; format: functional, organism-based
Staphylococcus aureus [5] = assay: Antimicrobial activity against methicillin-resistant Staphylococcus aureus ATCC 43300 by CLSI method; format: functional, organism-based
Escherichia coli [6] = assay: Antimicrobial activity against Escherichia coli ATCC 35218 by CLSI method; format: functional, organism-based
Plasmodium berghei [7] = assay: Antimalarial activity against Plasmodium berghei blood-schizont in mouse malaria model assessed as elimination of parasitemia at 100 mg/kg, po for 4 days for 4 days measured after 7 days; format: functional, organism-based; parameters: dose 100 mg/kg
Method in brief: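 P. berghei-infected mice, 6 per group, received compound orally once daily for 4 days at 10, 25, 50 or 100 mg/kg/day. "Active" meant all treated animals were parasitaemia-negative up to D+7. "Curative" meant complete parasite elimination with survival to D+60. Outcomes were recorded as cured/total.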

Aspergillus fumigatus = assay: Antifungal activity against Aspergillus fumigatus; format: functional, organism-based
Method in brief: (§3)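 Yeasts and A. fumigatus were tested by broth microdilution following the NCCLS antifungal standards. The highest test concentration was 20.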

Plasmodium falciparum [8] = assay: Antimalarial activity against chloroquine-resistant Plasmodium falciparum W2 assessed as plasmodial LDH activity; format: functional, organism-based; settings: Plasmodium falciparum, W2; read-out: IC50
[9] = test system: Mycobacterium intracellulare; assay: Antimicrobial activity against Mycobacterium intracellulare ATCC 23068 by Franzblau method; format: functional, organism-based
[10] = Selectivity index, ratio of IC50 for african green monkey Vero cells to IC50 for chloroquine-sensitive Plasmodium falciparum D6; format: toxicity, cell-based; settings: Vero cells versus Plasmodium falciparum D6, read-out: Ratio IC50
[11] = Selectivity index, ratio of IC50 for african green monkey Vero cells to IC50 for chloroquine-resistant Plasmodium falciparum W2; format: toxicity, cell-based; settings: Vero cells versus Plasmodium falciparum W2, read-out: Ratio IC50
Candida albicans [12] = assay: Fungicidal activity against Candida albicans at 20 ug/ml; format: functional, organism-based; method in brief: as §2
Vero = assay: Cytotoxicity against african green monkey Vero cells upto 23.8 […] by neutral dye assay; format: cell-based, Chlorocebus sabaeus
Method in brief: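 Vero monkey kidney cells were exposed to compound up to a highest concentration of 23.8, with viability read by neutral red uptake.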

Staphylococcus aureus [13] = assay: Antimicrobial activity against Staphylococcus aureus ATCC 29213 by CLSI method; format: functional, organism-based
Cryptococcus neoformans = assay: Antifungal activity against Cryptococcus neoformans; format: functional, organism-based; method in brief: as §3
Escherichia coli [14] = assay: Bactericidal activity against Escherichia coli ATCC 35218 at 20 ug/ml by CLSI method; format: functional, organism-based; method in brief: as §1
Staphylococcus aureus [15] = assay: Bactericidal activity against methicillin-resistant Staphylococcus aureus ATCC 43300 at 20 ug/ml by CLSI method; format: functional, organism-based
Method in brief: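 MBC is the lowest concentration that kills the organism. 20 was the highest concentration tested.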

Staphylococcus aureus [16] = assay: Antimicrobial activity against methicillin-resistant Staphylococcus aureus ATCC 43300 at 20 ug/ml by CLSI method; format: functional, organism-based
Escherichia coli [17] = assay: Antimicrobial activity against Escherichia coli ATCC 35218 at 20 ug/ml by CLSI method; format: functional, organism-based; method in brief: as §1
[18] = test system: Mycobacterium intracellulare; assay: Bactericidal activity against Mycobacterium intracellulare ATCC 23068 at 20 ug/ml by Franzblau method; format: functional, organism-based
[19] = test system: Mycobacterium intracellulare; assay: Antimicrobial activity against Mycobacterium intracellulare ATCC 23068 at 20 ug/ml by Franzblau method; format: functional, organism-based
[20] = Leishmania donovani, read-out: IC50

Compound | Activity (Pseudomonas aeruginosa) | IC50 [1] [µM] | IC50 (Plasmodium falciparum [2]) [µg/mL] | Activity (Candida albicans [3]) | IC90 (Leishmania donovani) | Activity (Staphylococcus aureus [5]) | Activity (Escherichia coli [6]) | Activity (Aspergillus fumigatus) | IC50 (Plasmodium falciparum [8]) [µg/mL] | Activity [9] | selectivity ratio [10] | selectivity ratio [11] | Activity (Candida albicans [12]) | IC50 (Vero) | IC50 (Cryptococcus neoformans) [µg/mL] | MFC (Cryptococcus neoformans) [µg/mL] | MIC (Cryptococcus neoformans) [µg/mL] | Activity (Escherichia coli [14]) | Activity (Staphylococcus aureus [15]) | Activity (Staphylococcus aureus [16]) | further results
COc1cc(NC(C)CCCNC(=O)CC[C@H](NC(=O)[C@@H](N)CCCNC(=N)N)C(=O)O)c2nc(C(C)(C)C)ccc2c1 (some centres undefined) | inactive | 96 | 2.3 (≈ 3.83 µM) | inactive | inactive | inactive | inactive | inactive | 2 (≈ 3.33 µM) | inactive | > 10.3 | > 11.9 | inactive | Non-toxic | 15 (≈ 25 µM) | 20 (≈ 33.3 µM) | 20 (≈ 33.3 µM) | – | – | – | Activity (Plasmodium berghei [4]): inactive; IC50 (Leishmania donovani): Not Active; Activity (Plasmodium berghei [7]): inactive; Activity (Staphylococcus aureus [13]): inactive
COc1cc(NC(C)CCCNC(=O)C[C@H](NC(=O)[C@@H](N)CCCNC(=N)N)C(=O)O)c2nc(C(C)(C)C)ccc2c1 (some centres undefined) | inactive | 115 | 3.3 (≈ 5.62 µM) | inactive | inactive | inactive | – | inactive | 2.8 (≈ 4.77 µM) | inactive | > 7.2 | > 8.5 | inactive | Non-toxic | 15 (≈ 25.6 µM) | 20 (≈ 34.1 µM) | 20 (≈ 34.1 µM) | inactive | inactive | inactive | Activity (Escherichia coli [17]): inactive; Activity [18]: inactive; IC50 (Leishmania donovani): Not Active; IC50 (Escherichia coli [6]): 15 µg/mL (≈ 25.6 µM); Activity [19]: inactive
COc1cc(NC(C)CCCNC(=O)[C@@H](CCCN)NC(=O)[C@H](N)CCCN)c2nc(C(C)(C)C)ccc2c1 (some centres undefined) | inactive | 39 | 4.76 (≈ 8.75 µM) | inactive | – | inactive | inactive | inactive | 3.3 (≈ 6.07 µM) | – | > 5 | > 7.21 | inactive | Non-toxic | 3.5 (≈ 6.44 µM) | 5 (≈ 9.2 µM) | 5 (≈ 9.2 µM) | inactive | inactive | inactive | Activity (Escherichia coli [17]): inactive; Activity [18]: inactive; IC90 (Leishmania donovani; Leishmania donovani): 38 µg/mL (≈ 69.9 µM); IC50 (Leishmania donovani; [20]): 20 µg/mL (≈ 36.8 µM); IC50 [9]: 10 µg/mL (≈ 18.4 µM); MIC [9]: 20 µg/mL (≈ 36.8 µM)
COc1cc(NC(C)CCCNC(=O)[C@H](CCCN)NC(=O)[C@@H](N)CCCN)c2nc(C(C)(C)C)ccc2c1 (some centres undefined) | inactive | 85 | 2.5 (≈ 4.6 µM) | inactive | inactive | inactive | inactive | inactive | 2 (≈ 3.68 µM) | inactive | > 9.5 | > 11.9 | inactive | Non-toxic | 3.5 (≈ 6.44 µM) | 5 (≈ 9.2 µM) | 5 (≈ 9.2 µM) | – | – | – | Activity (Plasmodium berghei [4]): inactive; IC50 (Leishmania donovani; [20]): 20 µg/mL (≈ 36.8 µM); Activity (Plasmodium berghei [7]): inactive; Activity (Staphylococcus aureus [13]): inactive
COc1cc(NC(C)CCCNC(=O)C[C@H](NC(=O)[C@@H](N)CCCCN)C(=O)O)c2nc(C(C)(C)C)ccc2c1 (some centres undefined) | inactive | 131 | 3.8 (≈ 6.8 µM) | inactive | – | inactive | – | inactive | 2.8 (≈ 5.01 µM) | inactive | > 6.2 | > 8.5 | inactive | Non-toxic | 3.5 (≈ 6.26 µM) | 5 (≈ 8.95 µM) | 5 (≈ 8.95 µM) | inactive | inactive | inactive | Activity [18]: inactive; IC90 (Leishmania donovani; Leishmania donovani): 31 µg/mL (≈ 55.5 µM); IC50 (Leishmania donovani; [20]): 9.4 µg/mL (≈ 16.8 µM); IC50 (Escherichia coli [6]): 15 µg/mL (≈ 26.8 µM); MIC (Escherichia coli [6]): 20 µg/mL (≈ 35.8 µM); Activity [19]: inactive
